The source of these data is the EternaBench riboswitch data.

The test system of this data set is MS2 coat protein. Briefly: apparent Kd, MS2 coat protein; higher = weaker binding; RNA-MaP array; FMN 200 µM where present. The essentials: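 Designs were transcribed by stalled E. coli RNA polymerase on Illumina sequencing-chip clusters. They were titrated with SNAP-549-labelled MS2 coat protein from 0.7 or 1.5 nM, doubling to 3 µM, without and then with constant ligand. Buffer: 100 mM Tris-HCl pH 7.5, 80 mM KCl, 4 mM MgCl2, BSA, DTT, yeast tRNA, Tween-20. Green signal was normalised to red-channel RNA signal and control-cluster median Fmax. Apparent Kd is the median of filtered per-cluster binding-curve fits.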

The mark [1] stands for this setting: designed as: OFF switch for flavin mononucleotide, no ligand.
Setting [2] is: ligand present: flavin mononucleotide, designed as: OFF switch for flavin mononucleotide.
[3] abbreviates: designed as: ON switch for flavin mononucleotide, no ligand.
Where [4] appears, read: ligand present: flavin mononucleotide, designed as: ON switch for flavin mononucleotide.

“AAUUGACACGUAGGAUAUCGCUCUUAUUUAACACGAGAAGGACGUACAUGAGGAUCACCCAUGUUAAAUGGUGUAGAUUAGUUG”: the apparent Kd – broadly, a dissociation constant that holds for the conditions of the assay – by setting is: under setting [1], 153 nM; under setting [2], 481 nM.

On to “CGCAAUAUACAGAAGGAGUUAUUUAGAGGAUUACUAGGAUAUGUUCACAUGAGGAUCACCCAUGUCAUAUGGAGUUUUAUUGCG”, for which the “apparent Kd” value runs as follows: under setting [1], 9.43 nM; under setting [2], 8.27 nM.

For the sequence “UUUCAGCUCACAUGAGGAUCACCCAUGUCCGUUCGCCCGGACAGAAGGCACCCAUAACAAUGCGGUGAGGAUAUGUCAGCAAGG”, the “apparent Kd” value runs as follows: under setting [3], 141 nM; under setting [4], 14 nM.

As to “UUACGUCACAUUUACAUGAGGAUCACCCAUGUCGAAAGACAUGAGGAUAUGCUACCUAAUUGGUAGCAGAAGGCAUGGACGUCG”, the “apparent Kd” value is, setting by setting: under setting [3], 834 nM; under setting [4], 81.1 nM.

“GUCAGCUCGUGAGGAUAUACAACACUGCCUCGGCAGUGUAUUAAGAUCACAUGAGGAUCACCCAUGUAGAAGGCACGAGCUGAU”: the “apparent Kd” value runs as follows: under setting [1], 13.4 nM; under setting [2], 214 nM.

On to “UUAAUUAUACAAGGAUAUCUAUUGUAGUUUCGACAUACAUGAGGAUCACCCAUGUUAGUAUGUUUAGAGAAGGUGUAUUUUCAG”, for which the “apparent Kd” value is, setting by setting: under setting [3], 28.1 nM; under setting [4], 25.2 nM.

As for “CCUGUGUGAGGAUAUGGUGUUGGCCACAAGGAAUAGCUCCUCCAGAAGGCACAUGAGGAUCACCCAUGUCGUGG”, the “apparent Kd” value by setting is: under setting [1], 17.6 nM; under setting [2], 80.3 nM.

Turning to “GUAGCAUACGCAGGAUAUUCAUAUAAUAAAUAAACAUGAGGAUCACCCAUGUGGCGAAAGCCUUGGGAGAAGGGCGAAUGCUAC”, the “apparent Kd” value is 485 nM under setting [3] and 65.5 nM under setting [4].

Take “CGCUACAUGAGGAUCACCCAUGUACUUACUUGCACGUGAACGAGAAGGCCACAGCAACACAGCGUGGAGGAUAUCGUGGUGCCU”: the “apparent Kd” value under setting [3] was determined as 10.8 nM and the “apparent Kd” value under setting [4] was 9.35 nM.

As to “UAUAUAUAAUAUAUUAACAUGAGGAUCACCCAUGUCGCUAGACAGGAUAUAUUUUAUUUUUUUAAGUAGAAGGGUCAUAUAAUU”, the “apparent Kd” value is, setting by setting: under setting [3], 63.7 nM; under setting [4], 86.1 nM.

Take “AGAUUUGUACAUGAGGAUCACCCAUGUUAAUAGGUGUUUGUCAGAAGGCAUUAAGAGAGAAUUAAUGAGGAUAUGAAGUUACAU”: the “apparent Kd” value amounted to 42.3 nM under setting [3] and 21.7 nM under setting [4].

With “GUACUACAUGAGGAUCACCCAUGUCAGGAUAUGUGAAUUUCAUCAAAAGAUGAAAUUUGCAGAAGGGACAGUAC”, the “apparent Kd” value is, setting by setting: under setting [1], 25.3 nM; under setting [2], 33.9 nM.

As for “CCUAAGGAGGUAGGAUAUUGUGUGGUGGCCGGGCUCCCACGGCGAGCGGCACAAGAAGGAUCCCUACAUGAGGAUCACCCAUGU”, the “apparent Kd” value was 25.5 nM under setting [3] and 20.3 nM under setting [4].

Regarding “UGUAUGGACAGAGGAUAUACGGAUAGGAUCUACUAUCAAACAAGUCCUACAUGAGGAUCACCCAUGUAGAAGGCUGUCCAUACU”, the “apparent Kd” value by setting is: under setting [1], 16.4 nM; under setting [2], 22.7 nM.

“AUGCCAGAAGGAUAUACAUGAGGAUCACCCAUGUCAUGUUUGAUUCGCCCGCAGGGCUGUAGAAGGUCUGGCAU”: the “apparent Kd” value came out at 65.2 nM under setting [1] and 543 nM under setting [2].

Turning to “CUGUGACGGAUCCAGAAUUACAACAUGAGGAUCACCCAUGUACAGGAUAUCGGGUUGAUAGGCGCCGAGAAGGGUAUGAUCACG”, the “apparent Kd” value runs as follows: under setting [1], 137 nM; under setting [2], 121 nM.

With “AGUGUCAUCGAGAAGGCCUCAUGAACAUGAGGAUCACCCAUGUAAUAUGGGAGGAUAUCGAUGAUACAGCUACGUUUCGUAGCA”, the “apparent Kd” value by setting is: under setting [3], 51.4 nM; under setting [4], 33.9 nM.

Consider “AAACACGGACAUGAGGAUCACCCAUGUGGCGAAAGCCUUGGGAGAAGGCAGUAUGCAAAGCAUUCUGAGGAUAUCCAUACCGUG”, for which the “apparent Kd” value by setting is: under setting [3], 18.4 nM; under setting [4], 6.63 nM.

As to “AGUGACUACGUAGGAUAUUAAAUCAUGUACUACAUGAGGAUCACCCAUGUUAAUUUAACAUCAGCUGAGAAGGACGUGGUCACA”, the “apparent Kd” value was 20.6 nM under setting [3] and 11.6 nM under setting [4].

On to “GCACUUGCGUAGAAGGUACAUUAUAAUUAAUUGUAAGGAUAUACAAACAUGAGGAUCACCCAUGUAAAUGGAAUUUGCAAGUGC”, for which the “apparent Kd” value is 6.52 nM under setting [3] and 6.36 nM under setting [4].

Consider “UGUAACCGAGGAUAUACAUGAGGAUCACCCAUGUAAUGUAGUAUAGUGUGUGUGAGGUGUAGAAGGUGGGAUGU”, for which the “apparent Kd” value runs as follows: under setting [1], 93.4 nM; under setting [2], 97.2 nM.

On to “CUCAUGAGAGGAUAUACAUGAGGAUCACCCAUGUGGUUAUCUCCUCGGGCUCCAUUACGUAGAAGGCUCAUUUG”, for which the “apparent Kd” value under setting [1] came out at 33.9 nM and the “apparent Kd” value under setting [2] amounted to 90.6 nM.

On to “UCCUUGUCCUGAGGAUAUCCGCGGUUCCCAAAAGGAGAAGGCAGGACAUGAGGAUCACCCAUGUACCCAGAAAACGUGCAGAGU”, for which the “apparent Kd” value under setting [1] is 36.8 nM and the “apparent Kd” value under setting [2] was 313 nM.

For “UGGUGAGUCAAGAAGGACAUGAGGAUCACCCAUGUAGGAUAUUGGCGUCACGGCUCCAAUACGUACAUGUGGGACGGUCAAAGG”, the “apparent Kd” value under setting [3] is 48.6 nM and the “apparent Kd” value under setting [4] is 16.5 nM.

Consider “UCCUCUUUGAAGAAGGCGUGGUUAUGCAAGCCGCGAGGAUAUUCACAUGAGGAUCACCCAUGUGGAUUUCAGUCCGCUCAAAAC”, for which the “apparent Kd” value came to 11.9 nM under setting [1] and 61.8 nM under setting [2].

As for “UAGGUUUGUAGUUACAUCCCUACACAGGAUAUAGGUAGUUACAUGAGGAUCACCCAUGUUCGAACUUAGAAGGGUGGAUCGUUG”, the “apparent Kd” value is, setting by setting: under setting [3], 48 nM; under setting [4], 10.3 nM.

For “AGCAAGUAUACAUGAGGAUCACCCAUGUUUUUUAGGGUUAUCAGAAGGUACAUUUUGAGAUAGAGUAAGGAUAUGAAAUAUGCG”, the “apparent Kd” value under setting [3] amounted to 214 nM and the “apparent Kd” value under setting [4] came to 130 nM.

With “AGUAACAGAGGAUAUACUGUUUUAUGUAUUUAUUAUUUUAAACAUGAGGAUCACCCAUGUAGAAGGCUGAAUGA”, the “apparent Kd” value by setting is: under setting [1], 24.5 nM; under setting [2], 23.3 nM.

In the case of “GGCCGGGCAGGAUAUACAUGAGGAUCACCCAUGUAUAUCCUUCAGCAUGGAUCCUCAUGUAGAAGGGCCCGGCC”, the “apparent Kd” value is 13.2 nM under setting [1] and 11.9 nM under setting [2].

For the sequence “AAAACAUGAGGAUCACCCAUGUAAAGAUCGGUUAAUAGAGGUGAGGAUAUACGAAGUUAAAGCUGGUAGAAGGCACUGGGUACA”, the “apparent Kd” value is, setting by setting: under setting [3], 78.5 nM; under setting [4], 51.3 nM.

With “CAUAUCCAAGGAUAUACGAUGGCUCCUUCCAUCGUGUGACCACAUGAGGAUCACCCAUGUAGAAGGUGGAUAUU”, the “apparent Kd” value worked out at 23.2 nM under setting [1] and 24 nM under setting [2].

For the sequence “GGUACUCAAAGAGUACCAAUUCGAACAUGAGGAUCACCCAUGUAGGAUAUGCUACUCAAAGAGUAGCAGAAGGACAUGUGCCUA”, the “apparent Kd” value under setting [1] turned out to be 15.6 nM and the “apparent Kd” value under setting [2] was determined as 73.6 nM.

Regarding “CCUCGACAUGAGGAUCACCCAUGUCAGGAUAUUGUGUCUCGGGUUUUUUACCGAUAGGCAAGAAGGGAUGUGUG”, the “apparent Kd” value runs as follows: under setting [1], 23.4 nM; under setting [2], 31 nM.

Turning to “GGCUCAGUGACAUGAGGAUCACCCAUGUGGCUCAUUCAACGCAGAAGGCACAAGGGAACACCUCGUGAGGAUAUGCAAGUAGAC”, the “apparent Kd” value turned out to be 367 nM under setting [3] and 36.7 nM under setting [4].

Regarding “GUGUAGAUAGGAUAUGCUUUGAGCCUACGAAAGUACGCUCGACAUGAGGAUCACCCAUGUAGAAGGGUUUACAC”, the “apparent Kd” value reads like this: under setting [1], 119 nM; under setting [2], 58.9 nM.

Consider “AAAAAAAAAGUGCAGGAUAUCCUCAUGGCUACAUGAGGAUCACCCAUGUGAAGAAAAGCACAUGAGGAGAAGGGCACAAAAAAAAA”, for which the “apparent Kd” value was 23.4 nM under setting [3] and 12.3 nM under setting [4].
